Holding throughout (format): functional, cell-based
For test [1], the system named is K562. As to the kind of experiment: Cytotoxicity against human K562 cells after 48 hrs. Particulars: K562, 48 h. The method, boiled down: (§1)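 MTT colorimetric assay. Cells were kept in RPMI-1640 with 10% fetal bovine serum at 37 °C, 5% CO2, humidified. They were seeded at 6 × 10^4 cells/mL and allowed to attach for 24 h. Diluted samples were then added for 48 h. MTT (0.5 mg/mL) was added for 3 h, and optical density was read at 550 nm.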

Test [2] concerns A549. As to the kind of experiment: Cytotoxicity against human A549 cells after 48 hrs. Particulars: A549, 48 h. The method, boiled down: as §1
The subject of test [3] is BGC-823. Briefly: Cytotoxicity against human BGC823 cells after 48 hrs. Conditions: BGC-823, 48 h. The procedure, abridged: as §1

In the case of `C=C1C(=O)O[C@@H]2C[C@@]1(C)OC[C@H]2C1CC[C@H]2[C@@H]3C[C@H]4O[C@]45C[C@H](O)CC(=O)C5(C)[C@H]3CCC12C` (stereo partly drawn), the IC50 was 460 nM in test [1], 1700 nM in test [2] and 1000 nM in test [3].
Take `C=C1C(=O)O[C@@H]2C[C@@]1(C)OC[C@H]2C1CCC2C3C[C@H]4OC(=O)CC=CC4=C(C)C3CCC21C` (stereo partly drawn) [1,10-SECO-WITHAMETELIN B]: the half-maximal inhibitory concentration (IC50) in test [1], in test [2] and in test [3] was over 10000 nM each time.
On to `C=C1C(=O)O[C@@H]2C[C@@]1(C)OC[C@H]2C1CCC2C3C[C@H]4OC(=O)CC=CC4=C(C)C3C[C@@H](O)C21C` (stereo partly drawn) [12BETA-HYDROXY-1,10-SECO-WITHAMETELIN B], for which the IC50 in test [1], in test [2] and in test [3] was over 10000 nM in each case.
As for `COc1cccc2c1C(=O)c1c(O)c3c(c(O)c1C2=O)C[C@@](O)(C(=O)CO)C[C@@H]3O[C@H]1C[C@H](N)[C@H](O)[C@H](C)O1` [DOXORUBICIN], the 50% inhibitory concentration (IC50) in test [1] is 580 nM; in test [2], 750 nM; in test [3] it was 350 nM.
The like results for `C=C1C(=O)O[C@@H]2C[C@@]1(C)OC[C@H]2C1CCC2C3C[C@H]4O[C@]45CC=CC(=O)C5(C)C3C[C@@H](O)C21C` (stereo partly drawn) [WITHAMETELIN I] were, in that order, 50 nM, 1200 nM and 1300 nM.
In the case of `C=C1C(=O)O[C@@H]2C[C@@]1(C)OC[C@H]2C1CCC2C3C[C@@H](O)[C@@]4(O)CC=CC(=O)C4(C)C3C[C@@H](O)C21C` (stereo partly drawn) [WITHAMETELIN J], the figures for the IC50 in test [1], in test [2] and in test [3] were 2500 nM, over 10000 nM and 5200 nM, respectively.
Consider `C=C1C(=O)O[C@@H]2C[C@@]1(C)OC[C@H]2C1CCC2C3C[C@@H](O)C4=CC=CC(=O)C4(C)C3C[C@@H](O)C21C` (stereo partly drawn) [WITHAMETELIN K], for which the figures for the half-maximal inhibitory concentration (IC50) in test [1], in test [2] and in test [3] were 120 nM, 3500 nM and 1900 nM, respectively.
As for `C=C1C(=O)O[C@@H]2C[C@]1(C)OC[C@H]2[C@H]1CC[C@H]2[C@@H]3CC=C4CC=CC(=O)[C@]4(C)[C@H]3C[C@@H](O)[C@]12C` [WITHAMETELIN L], the IC50 in test [1] turned out to be 550 nM; in test [2], 2000 nM; in test [3], 1600 nM.
With `C=C1C(=O)O[C@@H]2C[C@@]1(C)OC[C@H]2C1CCC2C3CC=C4C=CCC(=O)C4(C)C3C[C@@H](O)C21C` (stereo partly drawn) [WITHAMETELIN M], the IC50 in test [1], in test [2] and in test [3] was over 10000 nM each time.
As for `C=C1C(=O)O[C@@H]2C[C@@]1(C)OC[C@H]2C1CCC2C3C[C@H](O)[C@]4(O)CC=CC(=O)C4(C)C3CCC21C` (stereo partly drawn) [WITHMETELIN O], the half-maximal inhibitory concentration (IC50) in test [1], in test [2] and in test [3] was over 10000 nM each time.
Consider `CC1=C(CO[C@@H]2O[C@H](CO)[C@@H](O)[C@H](O)[C@H]2O)C(=O)O[C@@H]([C@@H](CO)C2CCC3C4C[C@@H](O)[C@@]5(O)CC=CC(=O)C5(C)C4CCC32C)C1` (stereo partly drawn) [WITHMETELIN P], for which the IC50 in test [1], in test [2] and in test [3] was over 10000 nM in each case.

Usually IC50 stands for the concentration at which inhibition is half-maximal. A low value points to greater potency.

Values taken from ChEMBL document CHEMBL1145455, “Cytotoxic withanolides from the flowers of Datura metel” (J Nat Prod, 2007).
